Test results: ChEMBL document CHEMBL1148507, “Discovery of a novel, orally active, small molecule gonadotropin-releasing hormone (GnRH) receptor antagonist” (J Med Chem, 2006); call rule not given here

Columns and labels:
[1] = molecular target: Cytochrome P450 3A4 (Homo sapiens, UniProt P08684); assay: Inhibition of CYP3A4; assay type: ADME
[2] = molecular target: Cytochrome P450 2C9 (Homo sapiens, UniProt P11712); assay: Inhibition of CYP2C9; assay type: ADME
[3] = Half life in Sprague-Dawley rat at 5 mg/kg, iv or 20 mg/kg, po; assay type: ADME, organism-based; settings: in vivo
Outline: (§1)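 Intact male rats with indwelling jugular vein catheters, recovered overnight; single dose 5 mg/kg i.v. (5 mg/mL in 70% PEG400/30% H2O) or 20 mg/kg p.o. (20 mg/mL suspension in 0.5% CMC). Plasma by C18 HPLC, 50-70% ACN gradient in 10 mM ammonium phosphate pH 7, UV 260 nm; noncompartmental parameters; F = AUCp.o./AUCi.v.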

[4] = Clearance in Sprague-Dawley rat at 5 mg/kg, iv or 20 mg/kg, po; assay type: ADME, organism-based; settings: in vivo; outline: as §1
[5] = Volume of distribution in Sprague-Dawley rat at 5 mg/kg, iv or 20 mg/kg, po; assay type: ADME, organism-based; settings: in vivo, read-out: Vdss; outline: as §1
[6] = Oral bioavailability in Sprague-Dawley rat at 5 mg/kg, iv and 20 mg/kg, po; assay type: ADME, organism-based; settings: in vivo; outline: as §1
[7] = test system: Rattus norvegicus; assay: Suppression of testosterone level to below 0.5 ng/mL castrate level for 12 hrs in po dosed gonad intact Sprague-Dawley rat; assay type: ADME, organism-based; settings: in vivo
Outline: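 Single-housed intact male SD rats (300-325 g), jugular cannulated 3 days prior; basal bleed 7:00-7:30 am, then single oral dose 5.0, 25, 50 or 100 mg/kg in 0.5% CMC suspension, n = 6/dose; serial heparinized plasma; testosterone by coated-tube RIA; castrate level <0.5 ng/mL; mean ± SEM.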

[8] = test system: Rattus norvegicus; assay: Suppression of luteinizing hormone levels to below 0.12 mIU/mL in po dosed castrated Sprague-Dawley rat; assay type: ADME, organism-based; settings: in vivo
Outline: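 Male SD rats (200-225 g) castrated under halothane, 14 days recovery, jugular cannulated; basal bleed then single oral dose 5.0, 20, 50 or 100 mg/kg in 0.5% CMC, n = 6/dose; serial plasma LH by coated-tube RIA, detection limit 0.12 mIU/mL; mean ± SEM.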

[9] = molecular target: Adenosine receptor A3 (Homo sapiens, UniProt P0DMS8); assay: Binding affinity to human A3 receptor
Outline: (§2)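 Selectivity panel of 54 assays (ion channels, GPCRs, monoamine transporters) run at Cerep; Ki determined for hits at 10 µM; human isoform where marked.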

[10] = molecular target: Sodium-dependent noradrenaline transporter (Homo sapiens, UniProt P23975); assay: Binding affinity to human NE transporter; outline: as §2
[11] = molecular target: Type-1 angiotensin II receptor (Homo sapiens, UniProt P30556); assay: Binding affinity to human AT1 receptor; outline: as §2
[12] = molecular target: Sodium-dependent serotonin transporter (Homo sapiens, UniProt P31645); assay: Binding affinity to human 5HT transporter; outline: as §2
[13] = molecular target: T1, Voltage-gated L-type calcium channel (Homo sapiens, UniProt Q13936+Q13698+Q01668+O60840); assay: Binding affinity to L type calcium channel; assay type: protein assay; outline: as §2
[14] = molecular target: T1, Voltage-gated L-type calcium channel; assay: Binding affinity to DHP site of L type calcium channel; assay type: protein assay; outline: as §2
[15] = molecular target: T1, Voltage-gated L-type calcium channel; assay: Binding affinity to diltiazem site of L type calcium channel; assay type: protein assay; outline: as §2
[16] = molecular target: D(1A) dopamine receptor (Homo sapiens, UniProt P21728); assay: Binding affinity to human D1 receptor; outline: as §2
[17] = Inhibition KCl-stimulated calcium channel activity
[18] = molecular target: Cytochrome P450 1A2 (Homo sapiens, UniProt P05177); assay: Inhibition of CYP1A2; assay type: ADME
[19] = molecular target: Cytochrome P450 2C19 (Homo sapiens, UniProt P33261); assay: Inhibition of CYP2C19; assay type: ADME
[20] = molecular target: Cytochrome P450 2D6 (Homo sapiens, UniProt P10635); assay: Inhibition of CYP2D6; assay type: ADME
[21] = molecular target: D(3) dopamine receptor (Homo sapiens, UniProt P35462); assay: Binding affinity to human D3 receptor; outline: as §2
[22] = molecular target: D(4) dopamine receptor (Homo sapiens, UniProt P21917); assay: Binding affinity to human D4.4 receptor; outline: as §2
[23] = molecular target: Sodium-dependent dopamine transporter (Homo sapiens, UniProt Q01959); assay: Binding affinity to human DA transporter; outline: as §2
[24] = molecular target: Histamine H2 receptor (Homo sapiens, UniProt P25021); assay: Binding affinity to H2 receptor; outline: as §2
[25] = molecular target: Muscarinic acetylcholine receptor M1 (Homo sapiens, UniProt P11229); assay: Binding affinity to human M1 receptor; outline: as §2
[26] = molecular target: Muscarinic acetylcholine receptor M4 (Homo sapiens, UniProt P08173); assay: Binding affinity to human M4 receptor; outline: as §2
[27] = molecular target: Substance-P receptor (Homo sapiens, UniProt P25103); assay: Binding affinity to human NK1 receptor; outline: as §2
[28] = molecular target: Kappa-type opioid receptor (Homo sapiens, UniProt P41145); assay: Binding affinity to kappa opiate receptor; outline: as §2
[29] = molecular target: Mu-type opioid receptor (Homo sapiens, UniProt P35372); assay: Binding affinity to human mu opiate receptor; outline: as §2
[30] = molecular target: Platelet-activating factor receptor (Homo sapiens, UniProt P25105); assay: Binding affinity to PAF; outline: as §2
[31] = molecular target: 5-hydroxytryptamine receptor 2A (Homo sapiens, UniProt P28223); assay: Binding affinity to human 5HT2A receptor; outline: as §2
[32] = molecular target: 5-hydroxytryptamine receptor 2C (Homo sapiens, UniProt P28335); assay: Binding affinity to human 5HT2C receptor; outline: as §2
[33] = molecular target: 5-hydroxytryptamine receptor 7 (Homo sapiens, UniProt P34969); assay: Binding affinity to human 5HT7 receptor; outline: as §2
[34] = molecular target: T2, Gonadotropin-releasing hormone receptor (Rattus norvegicus, UniProt P30969); assay: Binding affinity to rat pituitary GnRH receptor
[35] = molecular target: T2, Gonadotropin-releasing hormone receptor; assay: Antagonist activity at rat pituitary GnRH receptor assessed as inhibition of GnRH-stimulated inositol phosphate accumulation; assay type: functional; settings: in the assay text read “recombinant rat” for “rat pituitary”
Outline: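 Rat receptor functional assay run against 100 nM GnRH; total inositol phosphate accumulation measured; IC50 with Hill coefficient derived.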

T2 sequence (P30969 whole entry): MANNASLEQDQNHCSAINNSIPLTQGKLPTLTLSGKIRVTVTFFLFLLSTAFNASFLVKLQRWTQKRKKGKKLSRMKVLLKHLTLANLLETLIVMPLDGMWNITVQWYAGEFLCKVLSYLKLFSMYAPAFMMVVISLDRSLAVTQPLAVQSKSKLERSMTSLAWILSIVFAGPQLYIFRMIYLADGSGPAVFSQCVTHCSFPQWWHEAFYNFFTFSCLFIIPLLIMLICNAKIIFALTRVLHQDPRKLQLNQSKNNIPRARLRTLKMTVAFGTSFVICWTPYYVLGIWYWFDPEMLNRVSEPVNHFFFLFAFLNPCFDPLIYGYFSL
Sequence of Adenosine receptor A3 (P0DMS8 whole entry, canonical isoform): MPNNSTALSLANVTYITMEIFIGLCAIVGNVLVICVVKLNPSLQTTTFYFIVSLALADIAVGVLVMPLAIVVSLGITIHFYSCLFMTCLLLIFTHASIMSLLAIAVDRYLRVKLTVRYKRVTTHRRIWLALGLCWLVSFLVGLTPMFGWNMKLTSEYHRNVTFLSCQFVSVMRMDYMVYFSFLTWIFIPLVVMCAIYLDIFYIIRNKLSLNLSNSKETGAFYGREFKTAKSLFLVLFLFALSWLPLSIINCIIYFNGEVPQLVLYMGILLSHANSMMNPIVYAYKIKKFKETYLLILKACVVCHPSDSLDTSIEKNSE
Sequence of D(1A) dopamine receptor (P21728 whole entry): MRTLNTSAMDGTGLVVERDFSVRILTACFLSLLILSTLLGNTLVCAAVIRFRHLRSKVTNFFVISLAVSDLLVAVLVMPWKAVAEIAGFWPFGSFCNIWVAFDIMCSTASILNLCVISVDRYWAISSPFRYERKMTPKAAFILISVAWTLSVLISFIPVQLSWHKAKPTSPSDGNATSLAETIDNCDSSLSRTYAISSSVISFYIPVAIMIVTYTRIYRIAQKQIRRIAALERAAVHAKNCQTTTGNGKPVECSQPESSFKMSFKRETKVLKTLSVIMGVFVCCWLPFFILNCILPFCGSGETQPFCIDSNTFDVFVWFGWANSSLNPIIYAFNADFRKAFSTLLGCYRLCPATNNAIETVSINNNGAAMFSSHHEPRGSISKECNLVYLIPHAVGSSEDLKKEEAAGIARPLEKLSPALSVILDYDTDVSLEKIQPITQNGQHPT
Sequence of Cytochrome P450 2C9 (P11712 whole entry): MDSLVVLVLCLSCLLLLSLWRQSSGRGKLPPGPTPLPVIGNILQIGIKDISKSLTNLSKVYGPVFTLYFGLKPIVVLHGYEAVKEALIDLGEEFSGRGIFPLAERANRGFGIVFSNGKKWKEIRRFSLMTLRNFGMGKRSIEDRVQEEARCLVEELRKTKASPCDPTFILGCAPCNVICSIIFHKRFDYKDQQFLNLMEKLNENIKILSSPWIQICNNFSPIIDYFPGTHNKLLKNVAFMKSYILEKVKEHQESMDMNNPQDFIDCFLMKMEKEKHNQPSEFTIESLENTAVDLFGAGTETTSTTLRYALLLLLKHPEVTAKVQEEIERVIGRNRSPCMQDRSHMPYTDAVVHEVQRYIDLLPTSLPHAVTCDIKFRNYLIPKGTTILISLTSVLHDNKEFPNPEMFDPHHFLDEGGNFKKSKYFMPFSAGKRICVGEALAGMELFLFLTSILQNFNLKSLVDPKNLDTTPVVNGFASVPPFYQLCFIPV
Sequence of Cytochrome P450 2C19 (P33261 whole entry): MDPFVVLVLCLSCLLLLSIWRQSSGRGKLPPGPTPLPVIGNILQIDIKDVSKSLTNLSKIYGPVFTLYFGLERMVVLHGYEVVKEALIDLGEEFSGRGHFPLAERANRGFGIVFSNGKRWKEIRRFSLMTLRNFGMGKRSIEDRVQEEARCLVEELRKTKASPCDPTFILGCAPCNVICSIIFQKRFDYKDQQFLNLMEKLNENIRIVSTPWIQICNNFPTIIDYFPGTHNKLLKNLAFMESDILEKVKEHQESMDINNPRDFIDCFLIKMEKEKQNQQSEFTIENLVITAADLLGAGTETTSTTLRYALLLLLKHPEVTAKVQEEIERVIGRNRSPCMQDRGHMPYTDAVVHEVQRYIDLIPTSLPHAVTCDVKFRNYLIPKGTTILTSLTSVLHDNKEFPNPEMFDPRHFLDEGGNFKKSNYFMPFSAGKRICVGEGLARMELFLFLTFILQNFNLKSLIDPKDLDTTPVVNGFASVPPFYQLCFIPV
Sequence of 5-hydroxytryptamine receptor 2A (P28223 whole entry): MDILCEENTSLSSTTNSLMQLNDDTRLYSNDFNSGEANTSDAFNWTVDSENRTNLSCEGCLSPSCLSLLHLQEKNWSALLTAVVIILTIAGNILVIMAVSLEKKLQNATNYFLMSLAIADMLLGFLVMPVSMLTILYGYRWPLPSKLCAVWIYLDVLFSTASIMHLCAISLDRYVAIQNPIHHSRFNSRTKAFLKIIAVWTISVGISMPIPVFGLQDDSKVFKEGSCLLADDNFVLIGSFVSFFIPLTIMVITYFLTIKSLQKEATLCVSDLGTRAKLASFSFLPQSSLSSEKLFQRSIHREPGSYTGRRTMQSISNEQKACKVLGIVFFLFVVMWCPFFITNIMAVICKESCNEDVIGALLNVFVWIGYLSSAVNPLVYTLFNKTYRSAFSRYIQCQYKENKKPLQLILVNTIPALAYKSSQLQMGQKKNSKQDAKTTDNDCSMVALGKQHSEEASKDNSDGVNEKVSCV
Sequence of Histamine H2 receptor (P25021 whole entry): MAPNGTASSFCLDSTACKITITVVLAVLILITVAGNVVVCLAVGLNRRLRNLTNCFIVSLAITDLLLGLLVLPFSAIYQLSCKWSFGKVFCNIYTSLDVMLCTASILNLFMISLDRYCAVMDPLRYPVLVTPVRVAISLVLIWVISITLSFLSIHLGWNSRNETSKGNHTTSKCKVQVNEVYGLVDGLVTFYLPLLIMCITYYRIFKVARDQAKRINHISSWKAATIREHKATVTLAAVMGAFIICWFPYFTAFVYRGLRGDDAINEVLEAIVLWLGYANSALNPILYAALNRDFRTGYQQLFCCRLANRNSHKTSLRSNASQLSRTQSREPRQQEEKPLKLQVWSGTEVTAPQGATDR
Sequence of Sodium-dependent dopamine transporter (Q01959 whole entry): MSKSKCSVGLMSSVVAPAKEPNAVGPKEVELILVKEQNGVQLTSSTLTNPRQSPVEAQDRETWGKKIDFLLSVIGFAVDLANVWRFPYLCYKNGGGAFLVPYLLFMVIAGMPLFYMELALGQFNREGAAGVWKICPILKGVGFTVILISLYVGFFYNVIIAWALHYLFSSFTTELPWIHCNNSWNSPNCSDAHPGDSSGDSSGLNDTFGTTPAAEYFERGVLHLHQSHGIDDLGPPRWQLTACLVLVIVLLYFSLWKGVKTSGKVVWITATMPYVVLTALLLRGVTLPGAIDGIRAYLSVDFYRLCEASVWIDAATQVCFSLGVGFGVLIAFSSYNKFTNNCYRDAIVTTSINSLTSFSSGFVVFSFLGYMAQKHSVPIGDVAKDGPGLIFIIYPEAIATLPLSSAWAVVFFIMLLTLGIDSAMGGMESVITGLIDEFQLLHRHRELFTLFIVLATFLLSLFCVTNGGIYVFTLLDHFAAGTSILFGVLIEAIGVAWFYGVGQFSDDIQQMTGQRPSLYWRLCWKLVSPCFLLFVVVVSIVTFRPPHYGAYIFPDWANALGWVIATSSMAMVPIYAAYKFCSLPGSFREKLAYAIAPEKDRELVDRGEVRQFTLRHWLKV
Sequence of Cytochrome P450 1A2 (P05177 whole entry): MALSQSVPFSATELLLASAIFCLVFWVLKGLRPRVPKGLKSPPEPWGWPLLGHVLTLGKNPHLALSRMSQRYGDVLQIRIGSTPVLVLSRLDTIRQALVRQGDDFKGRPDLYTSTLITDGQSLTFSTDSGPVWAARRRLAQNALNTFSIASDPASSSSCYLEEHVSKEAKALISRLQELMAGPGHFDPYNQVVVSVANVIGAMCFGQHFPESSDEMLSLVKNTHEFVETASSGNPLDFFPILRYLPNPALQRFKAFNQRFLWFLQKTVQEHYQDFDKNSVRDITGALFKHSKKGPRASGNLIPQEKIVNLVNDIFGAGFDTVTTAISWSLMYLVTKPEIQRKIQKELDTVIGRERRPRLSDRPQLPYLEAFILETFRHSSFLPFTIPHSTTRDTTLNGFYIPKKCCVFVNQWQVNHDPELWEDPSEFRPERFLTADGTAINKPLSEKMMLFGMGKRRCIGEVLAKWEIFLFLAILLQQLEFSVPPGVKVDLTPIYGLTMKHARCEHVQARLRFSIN
Sequence of Cytochrome P450 3A4 (P08684 whole entry): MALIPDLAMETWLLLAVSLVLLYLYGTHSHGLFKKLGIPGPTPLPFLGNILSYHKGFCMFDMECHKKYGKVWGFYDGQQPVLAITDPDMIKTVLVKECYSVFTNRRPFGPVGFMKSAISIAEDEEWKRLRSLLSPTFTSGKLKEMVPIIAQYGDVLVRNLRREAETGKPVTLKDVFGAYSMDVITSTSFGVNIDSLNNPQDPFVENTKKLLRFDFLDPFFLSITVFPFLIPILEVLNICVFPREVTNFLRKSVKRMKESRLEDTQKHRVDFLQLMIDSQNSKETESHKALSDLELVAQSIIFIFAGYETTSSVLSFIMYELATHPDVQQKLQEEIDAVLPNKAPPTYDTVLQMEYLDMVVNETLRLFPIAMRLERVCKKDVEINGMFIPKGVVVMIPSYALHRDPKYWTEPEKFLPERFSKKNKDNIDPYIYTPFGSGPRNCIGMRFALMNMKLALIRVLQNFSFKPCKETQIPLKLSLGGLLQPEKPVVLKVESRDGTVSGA
Sequence of Type-1 angiotensin II receptor (P30556 whole entry): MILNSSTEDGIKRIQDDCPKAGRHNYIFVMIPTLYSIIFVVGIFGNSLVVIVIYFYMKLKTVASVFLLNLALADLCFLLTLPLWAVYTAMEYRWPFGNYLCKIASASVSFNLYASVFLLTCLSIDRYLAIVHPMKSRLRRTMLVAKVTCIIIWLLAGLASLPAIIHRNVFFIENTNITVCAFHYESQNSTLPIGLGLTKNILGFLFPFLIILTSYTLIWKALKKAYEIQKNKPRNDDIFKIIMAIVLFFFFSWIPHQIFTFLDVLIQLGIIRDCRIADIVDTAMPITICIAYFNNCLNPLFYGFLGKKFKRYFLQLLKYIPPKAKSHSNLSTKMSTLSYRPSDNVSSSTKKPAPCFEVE

COc1nc(NCCCN2CCOCC2)nc(OC)c1NC(=O)c1ccc(Oc2cc3c(cc2C)CCC3(C)C)o1
IC50 [1]: > 30000 nM
IC50 [2]: 3000 nM
half-life [3]: 5.1 h
clearance [4]: 5.5 mL/min/kg
Vd [5]: 1.1 L/kg
bioavailability [6]: 26%
Activity [7]: Dose-dependent effect
Activity [8]: Dose-dependent effect
Ki [9]: 628 nM
Ki [10]: 5090 nM
Ki [11]: 3710 nM
Ki [12]: 1430 nM
Ki [13]: 145 nM
Ki [14]: 145 nM
Ki [15]: 370 nM
Ki [16]: 1620 nM
IC50 [17]: 6300 nM
IC50 [18]: > 30000 nM
IC50 [19]: > 30000 nM
IC50 [20]: > 30000 nM
Ki [21]: 1180 nM
Ki [22]: 2510 nM
Ki [23]: 1800 nM
Ki [24]: 1220 nM
Ki [25]: 4120 nM
Ki [26]: 3680 nM
Ki [27]: 1250 nM
Ki [28]: 1960 nM
Ki [29]: 1400 nM
Ki [30]: 1060 nM
Ki [31]: 583 nM
Ki [32]: 964 nM
Ki [33]: 1750 nM
Ki [34]: 0.4 nM
IC50 [35]: 8.8 nM
